The results in this text go back to ChEMBL document CHEMBL4513216, “Probing the Open Global Health Chemical Diversity Library for Multistage-Active Starting Points for Next-Generation Antimalarials” (ACS Infect Dis, 2020).

This series in a line: Toxicity liver stage against HepG2, at 10uM. The note with it: human, HepG2-A16-CD81EGFP cells; read-out: INHIBITION
In kind it is cell-based. Details: test concentration 10 uM, cell line HepG2-A16-CD81EGFP. The essentials:
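Uninfected HepG2-A16-CD81EGFP cells, 3 × 10^3 per well, 1536-well, plated on prespotted compound at 10 μM final, parasite-free screening media added to match infected plates; puromycin 10 μM positive, DMSO 0.5% negative; run in parallel with 48 h PbLuc assay at 37 °C, 5% CO2; viability by CellTiter-Glo luminescence, normalized to controls.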
Regarding `Cc1cncc(C2CCCN(C(=O)c3cnco3)C2)n1` (stereo unspecified), the cytotoxicity at 10 µM was -6.94%. On to `FC(F)C(F)(F)COCc1ncnn1-c1ccc2c(c1)OCO2`, for which the cytotoxicity at 10 µM is -2.82%. On to `O=C(O)c1cnc(N2CCC(O)CC2)nc1COc1cccc(F)c1`, for which the cytotoxicity at 10 µM is -9.09%. As for `Cc1cc(C2CCCN(CC(=O)N3CCCc4ccccc43)C2)n[nH]1` (stereo unspecified), the cytotoxicity at 10 µM was -4.14%. Then `Cc1nonc1C(=O)N1CCCC(c2ncncc2-c2ccncc2)C1` (stereo unspecified), with 1.41%. `COc1c(CNC2CCc3c(Cl)cccc32)c(C)nn1C` (stereo unspecified): the cytotoxicity at 10 µM is 13.3%. On to `Cn1ccc(C(=O)N2CCC(Cc3cnc4[nH]ccc4c3)CC2)n1`, for which the cytotoxicity at 10 µM came out at 8.77%. `O=C(NCCc1cc(N2CCOCC2)nc(NC2CC2)n1)C1CC1`: the cytotoxicity at 10 µM was -0.995%. Consider `CCOC(=O)[C@]12CCCN(Cc3nccs3)C[C@H]1CN(CC(C)C)C2`, for which the cytotoxicity at 10 µM was -2.85%.

Regarding `Cc1noc(C)c1CCC(=O)NC(C)c1nnc2n1CCC2` (stereo unspecified), the cytotoxicity at 10 µM is -3.39%. On to `COC[C@H]1CN(CC2CC2)C(=O)[C@@H]2CCN(Cc3ccoc3)CC[C@H]12`, for which the cytotoxicity at 10 µM was -2.05%. Consider `CC(C)n1[nH]c(=O)c2c1NC(=O)CC2c1cccc(Br)c1` (stereo unspecified), for which the cytotoxicity at 10 µM was 5.28%.

As for `c1cnc(N2CCc3onc(CN4CCOCC4)c3C2)cn1`, the cytotoxicity at 10 µM came to 14.1%. The result for `CCc1nc(C)c(CNC(=O)CCCN2CCCCC2)s1` reads -4.65%; that for `O=C(NCc1ccccn1)NCC(O)c1ccccc1C(F)(F)F` (stereo unspecified), -0.36%; that for `CCC1COCCN1C(=O)CNC(=O)c1ccsc1` (stereo unspecified), 4.53%.

As to `CNC(=O)c1ccc(C(=O)N2CCCC2c2cnn(C)c2)cn1` (stereo unspecified), the cytotoxicity at 10 µM is -6.41%. For the compound `COCCN1CCCC1c1ccnc(-c2ccccc2)n1` (stereo unspecified), the cytotoxicity at 10 µM is 1.09%. Take `NC(=O)c1cc(C2CCCN(CCOCC3CC3)C2)n[nH]1` (stereo unspecified): the cytotoxicity at 10 µM was -11.5%. As for `Cc1ccc(CN2CCCC3(CCCN3S(C)(=O)=O)C2)s1` (stereo unspecified), the cytotoxicity at 10 µM is -97.9%.

As to `CC(=O)N1CC(=O)N(c2ccsc2)CC12CCN(Cc1ccccn1)C2` (stereo unspecified), the cytotoxicity at 10 µM was found to be 13%. With `NC(=O)c1nnn(-c2ccc(Br)cc2)n1`, the cytotoxicity at 10 µM stood at 6.56%. The result for `CCO[C@@H]1CC[C@H]2[C@H]1OCCN2CC1CCOCC1` reads 10.8%; that for `Cc1n[nH]c(C)c1CC(=O)NCCc1ccccc1`, 13.7%. For the compound `CN(C)Cc1cccc(-c2cccnc2C(=O)NCC2CC2)c1`, the cytotoxicity at 10 µM was found to be 1.59%. Consider `CCCN1CCN(C(=O)c2cnn(-c3ccccc3F)c2)CC1`, for which the cytotoxicity at 10 µM was 0.313%. `O=C(CCc1ccc(Br)cc1F)NS(=O)(=O)c1ccc2c(c1)OCCO2`: the cytotoxicity at 10 µM was determined as 2.48%. As for `Cc1nn(CC(=O)N2CCN(c3ccc(F)cc3)CC2)c(C)c1Cl`, the cytotoxicity at 10 µM worked out at 6.87%.

Regarding `COc1ccc2c(ccn2CCC(=O)O)c1`, the cytotoxicity at 10 µM is 15.4%. In the case of `CC(=O)N1CC2(CCN(S(=O)(=O)N(C)C)CC2)C2(CCNC2=O)C1` (stereo unspecified), the cytotoxicity at 10 µM is -6.9%.

As to `COc1cccc(CN2CCCCCC2c2cccs2)c1OC` (stereo unspecified), the cytotoxicity at 10 µM turned out to be 8.29%. Take `COc1ccc(NC(=O)c2cnc(C3CCN(C)CC3)nc2C)cc1`: the cytotoxicity at 10 µM is -1.46%. As for `NC(=O)CCC1CCCN(c2ncnc3c2Cc2ccccc2OC3)C1` (stereo unspecified), the cytotoxicity at 10 µM worked out at 0.721%. With `COCCO[C@H]1CCN(Cc2ccoc2)[C@H]1Cc1cccnc1`, the cytotoxicity at 10 µM was -3.85%. The result for `O=C(O)c1cc2c(nc1O)CC(c1cccs1)CC2=O` (stereo unspecified) reads 8.32%. In the case of `Cc1cc(C)c(N(CC(O)CNCc2ccccc2)S(C)(=O)=O)c(C)c1` (stereo unspecified), the cytotoxicity at 10 µM was -12.7%. Then `Cc1cc(C)n(CC2CCCCN2C(=O)c2ccc3c(c2)OCO3)n1` (stereo unspecified), with 5.44%; and `OC1(CNc2ccc(Br)cn2)CCOCC1`, with 6.91%.

For the compound `CC(C)(C)c1cc(CNC(=O)c2cc(COc3ccccc3)[nH]n2)[nH]n1`, the cytotoxicity at 10 µM was 8.28%. Then `Cc1cc(C)c(C(=O)N(CCO)Cc2ccccc2F)c(=O)[nH]1`, with -0.626%. The result for `CC(Cn1cccn1)NC(=O)N1CCN(Cc2cccs2)CC1` (stereo unspecified) reads 2.31%; that for `CN(C)C[C@H]1OC[C@@H]2CCN(C(=O)c3cccn3C)C[C@@H]21`, -2.29%; that for `CCCn1cc(CN2CCC(c3[nH]ncc3S(C)(=O)=O)C2)cn1` (stereo unspecified), 4.27%.

On to `CC1(C)CC(NC(=O)c2cnn(-c3ccccc3F)c2N)CC(C)(C)N1`, for which the cytotoxicity at 10 µM is -4.14%. In the case of `CS(=O)(=O)CC(=O)N1C[C@H]2CCC[C@@]2(COCc2ccccn2)C1`, the cytotoxicity at 10 µM was 4.35%.

For the compound `COCCNc1ccc(CNCc2cnc3nc(C)cc(C)n23)cc1`, the cytotoxicity at 10 µM is -153%. `Cc1cc(C)nc(N2CCN(Cc3nccn3C)CC2)n1`: the cytotoxicity at 10 µM is -20.9%. As for `CCOCC1CN(C(=O)c2ccnnc2)Cc2cnn(C)c21` (stereo unspecified), the cytotoxicity at 10 µM was 7.07%. Consider `COCCNC(=O)CCn1ncc2c(Cl)cccc21`, for which the cytotoxicity at 10 µM is 10.5%. The result for `Cn1ccnc1N1CCN(C(=O)Cc2ccc(Cl)cc2)CC1` reads 5.73%. `CCN1CC(C(=O)N2CC(Oc3ccccc3F)C2)CC1=O` (stereo unspecified): the cytotoxicity at 10 µM is -2.49%. Then `COc1ccc(C(N)=O)cc1NCc1ncc(-c2cccs2)o1`, with 8.2%. In the case of `CC(=O)N1CCN(Cc2csc(-c3cnn(C)c3)n2)CC1`, the cytotoxicity at 10 µM was -1.78%. As for `Cn1ccnc1C(=O)NC[C@@H]1OC[C@H]2CN(CC3CC3)CC[C@H]21`, the cytotoxicity at 10 µM is -115%.

Take `CC1=C(C(=O)N(C)Cc2n[nH]c3c2CCCCC3)C(C)NC(=O)N1` (stereo unspecified): the cytotoxicity at 10 µM was -0.178%. Take `Cc1n[nH]c(C)c1NC(=O)CN1CCc2c(nc(C3CC3)n2C)C1`: the cytotoxicity at 10 µM was -3.15%.

In the case of `Cc1cc(C(=O)N(C)Cc2cnn(C)c2)c(NC(=O)C(C)(C)C)s1`, the cytotoxicity at 10 µM was 0.254%. The result for `COC1C[C@@H]2CN(C(=O)c3cc4cccc(F)c4[nH]3)C[C@@H]2C1` (stereo partly specified) reads 1.51%; that for `CN(C)CC1CN(C(=O)Cc2ccccc2)Cc2nccn2C1` (stereo unspecified), -115%; that for `COc1ccc(CNC(=O)CCn2cc(C)cn2)cc1C`, -4.27%. With `CS(=O)(=O)CCN(CCCO)C1CCc2ccccc21` (stereo unspecified), the cytotoxicity at 10 µM was determined as 7.37%. On to `CN1CCN(c2nccc(-c3cncnc3C3CCCCC3)n2)CC1`, for which the cytotoxicity at 10 µM was -4.33%. The result for `O=C(NCC1CC1)[C@H]1C[C@H]2OCC[C@H]2N(Cc2ccsc2)C1` reads 2.47%. With `Cc1ccc(C(=O)Nc2cn[nH]c2)cc1F`, the cytotoxicity at 10 µM is -14.7%. For `COc1ccccc1CN(CCCn1ccnc1)CC1CCOC1` (stereo unspecified), the cytotoxicity at 10 µM was 11%. As for `CC1CCN(S(=O)(=O)N2CCn3cccc3C2C)CC1` (stereo unspecified), the cytotoxicity at 10 µM was -0.224%. Then `CC(C)(C)OC(=O)N1CC(=O)N(Cc2ccco2)CC(O)C1` (stereo unspecified), with 4.11%; and `Cc1ccc(N2CCCC3(CCN(C(=O)NC4CCCC4)C3)C2)nn1` (stereo unspecified), with -114%. Then `COc1ccccc1OC(C)CNC(=O)c1cnc[nH]1` (stereo unspecified), with 1.57%; and `CC(C)(CO)Nc1c(NCc2ccncc2)c(=O)c1=O`, with -3.97%; and `Cc1nc(-c2ccncc2)ncc1C(C)NC(=O)CN1CCCCC1` (stereo unspecified), with 1.47%. With `O=C(Nc1ccccc1OCC(F)F)N[C@@H]1C=C[C@H](CO)C1`, the cytotoxicity at 10 µM is -7.14%. The result for `O=C(C1CC1)N1CCCCCC1C1CCN(c2ncccn2)CC1` (stereo unspecified) reads -9.56%; that for `CC(C)c1ncc(CNC2(c3ccc(Cl)cc3)CC2)cn1`, -32.3%. Regarding `COCCN1C[C@H]2CCC[C@@H](CNc3ncccn3)[C@H]2C1`, the cytotoxicity at 10 µM was -112%. The result for `CCCOc1cccc(OCc2ccon2)c1` reads -4.9%; that for `CCCOC(=O)N1CCCC2(CCN(Cc3cccc(C#N)c3)C2)C1` (stereo unspecified), -4.59%.

Take `COc1ccc(CC(=O)N2CCCC2c2nc(C)c(C)c(O)n2)cc1` (stereo unspecified): the cytotoxicity at 10 µM was -17.7%. Then `Cn1ccc2c(ccn2CC(=O)Nc2ccc(Br)cc2)c1=O`, with 10.4%; and `Cc1n[nH]c(C)c1CNC(=O)CSCc1ccccc1Cl`, with -4.02%; and `CN(C)CCNc1cc(-c2ncccc2C(F)(F)F)c2cc[nH]c2n1`, with 7.2%. For `CCN(Cc1ccncc1)C(=O)c1cn(CCC2CCCCC2)nn1`, the cytotoxicity at 10 µM stood at 10.5%.

In the case of `O=C(N1CCOCC1)[C@@]12CCO[C@@H]1CCN(Cc1ccncc1)C2`, the cytotoxicity at 10 µM was -1.2%. Then `O=C(CCc1ccccn1)N1CCN(C(=O)CC2CCCCC2)CC1`, with -1.8%; and `COCCC(=O)N1CC[C@@H](N2CCOCC2)[C@@H]1Cc1ccccc1`, with -70.4%; and `Cn1ccnc1CN1CCC(CCC(=O)Nc2ccccc2Cl)CC1`, with -3.73%.

As to `Cc1nc(C)c(CC(=O)N2CCCN(CC3CC3)C(C(C)C)C2)c(=O)[nH]1` (stereo unspecified), the cytotoxicity at 10 µM is -153%. As to `CCN1CC(COC(=O)c2cc(Br)ccc2F)CC1=O` (stereo unspecified), the cytotoxicity at 10 µM is 5.09%. Then `NC(=O)NCC(=O)N1CCCC(c2nccn2Cc2ccncc2)C1` (stereo unspecified), with 5.07%; and `Cc1oncc1C(=O)N1CC2CC1(C(=O)N(C)C)C2`, with -0.95%; and `CCc1cc(NCCCN(C)C2CCCC2)ncn1`, with 1.75%.

In the case of `COc1ccccc1C1=NOC(CC2(C(=O)NC(C)C)CCOCC2)C1` (stereo unspecified), the cytotoxicity at 10 µM is -20.4%. The result for `c1ccc2c(c1)nc1n2[C@@H](CNCc2nccs2)COC1` reads -1.4%.

As to `CCc1cnc(NCC2OCCc3ccccc32)nc1` (stereo unspecified), the cytotoxicity at 10 µM is -3.6%.

On to `CCC(N)C(=O)N1CCC(OCc2ccc(Cl)c(Cl)c2)CC1` (stereo unspecified), for which the cytotoxicity at 10 µM is -12%.

Regarding `Cc1ocnc1C(=O)N1CC[C@@H](O)[C@@H](O)[C@H](N2CCC(F)(F)CC2)C1`, the cytotoxicity at 10 µM was 4.86%.
